According to ChEMBL document CHEMBL3351428, “Uralsaponins M-Y, antiviral triterpenoid saponins from the roots of Glycyrrhiza uralensis” (J Nat Prod, 2014):

Columns and labels:
[1] = Antiviral activity against Influenza A virus A/WSN/33 (H1N1) infected in MDCK cells assessed as inhibition of virus-induced cell death at 100 uM after 36 hrs by CellTiter-Glo luminescent cell viability assay; assay type: functional, Influenza A virus (A/WSN/1933(H1N1))
Method in brief: (§1)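 MDCK cells in DMEM/10% FBS with penicillin-streptomycin, seeded 1 × 10^5/well 24 h before infection (37 °C, 5% CO2). Virus was grown in MDCK with 2 μg/mL TPCK-trypsin. Compound premixed with virus 15 min at room temperature, then added after medium removal. Read at 36 h postinfection by microscopy, confirmed by CellTiter-Glo. Inhibition % computed from luminescence relative to DMSO with/without virus. IC50 measured for significant inhibitors.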

[2] = system: MDCK; assay: Cytotoxicity against MDCK cells assessed as reduction in cell viability at 100 uM after 36 hrs by CellTiter-Glo luminescent assay; assay type: cell-based, Canis lupus familiaris; details: dog
Method in brief: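 Uninfected MDCK cells, grown in DMEM with 10% FBS, 100 U/mL penicillin and 100 μg/mL streptomycin, were incubated with compound for 36 h. Cytopathic effect was scored by microscopy and confirmed by CellTiter-Glo luminescent viability read-out.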

[3] = Antiviral activity against Influenza A virus A/WSN/33 (H1N1) infected in MDCK cells assessed as inhibition of virus-induced cell death after 36 hrs by CellTiter-Glo luminescent cell viability assay; assay type: functional, cell-based, Influenza A virus (A/WSN/1933(H1N1)); method in brief: as §1
[4] = system: Human immunodeficiency virus 1; assay: Antiviral activity against VSV-G protein pseudotyped HIV1 infected in 293T cells assessed as inhibition of viral replication after 48 hrs by luciferase reporter assay; assay type: functional, organism-based; details: Human immunodeficiency virus 1, HEK-293T
Method in brief: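 Pseudovirus was made by cotransfecting 293T cells with pNL-Luc-E and pHIT/G and harvesting filtered supernatant after 48 h. Capsid level was quantified by p24 ELISA. SupT1 cells were infected at MOI 1 with or without compound (efavirenz as positive control) at […] for 48 h. Luciferase read-out gave inhibition rate. Compounds above 50% at 100 μM were taken to IC50.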

[5] = system: Human immunodeficiency virus 1; assay: Antiviral activity against VSV-G protein pseudotyped HIV1 infected in 293T cells assessed as inhibition of viral replication at 100 uM after 48 hrs by luciferase reporter assay; assay type: functional; details: Human immunodeficiency virus 1, HEK-293T

Structure (SMILES)	inhibition at 100 µM [1] [%]	Activity [2]	IC50 [3] [µM]	IC50 [4] [µM]	inhibition at 100 µM [5] [%]
C[C@@H]1O[C@@H](O[C@H]2[C@H](O[C@H]3[C@H](O[C@H]4CC[C@]5(C)[C@H]6C(=O)C=C7[C@@H]8C[C@@](C)(C(=O)O)[C@H](O)C[C@]8(C)CC[C@@]7(C)[C@]6(C)CC[C@H]5C4(C)C)O[C@H](C(=O)O)[C@@H](O)[C@@H]3O)O[C@H](CO)[C@@H](O)[C@@H]2O)[C@H](O)[C@H](O)[C@H]1O	47.5	Non-toxic	42.7	–	–
C[C@@H]1O[C@@H](O[C@@H]2CC(C)(C)C[C@H]3C4=CC(=O)[C@@H]5[C@@]6(C)CC[C@H](O[C@@H]7O[C@H](C(=O)O)[C@@H](O)[C@H](O)[C@H]7O[C@@H]7O[C@H](C(=O)O)[C@@H](O)[C@H](O)[C@H]7O)C(C)(C)[C@@H]6CC[C@@]5(C)[C@]4(C)CC[C@@]23C)[C@H](O)[C@H](O)[C@H]1O	47.5	Non-toxic	39.6	–	–
CC(=O)O[C@@H]1C[C@](C)(C(=O)O)C[C@H]2C3=CC(=O)[C@@H]4[C@@]5(C)CC[C@H](O[C@H]6O[C@H](C(=O)O)[C@@H](O)[C@H](O)[C@H]6O[C@@H]6O[C@H](C(=O)O)[C@@H](O)[C@H](O)[C@H]6O)C(C)(C)[C@@H]5CC[C@@]4(C)[C@]3(C)CC[C@@]12C	47.5	Non-toxic	49.1	29.5	–
CC1(C)[C@@H](O[C@@H]2O[C@H](C(=O)O)[C@@H](O)[C@H](O)[C@H]2O[C@@H]2O[C@H](C(=O)O)[C@@H](O)[C@H](O)[C@H]2O)CC[C@]2(C)[C@H]3C(=O)C=C4[C@@H]5C[C@]6(C)C[C@@H](OC6=O)[C@]5(C)CC[C@@]4(C)[C@]3(C)CC[C@@H]12	–	–	–	87.1	> 50
CC1(C)[C@@H](O[C@@H]2O[C@H](C(=O)O)[C@@H](O)[C@H](O)[C@H]2O[C@@H]2O[C@H](C(=O)O)[C@@H](O)[C@H](O)[C@H]2O)CC[C@]2(C)[C@H]3CC=C4[C@@H]5C[C@@](C)(C(=O)O)CC[C@]5(C)CC[C@@]4(C)[C@]3(C)CC[C@@H]12	–	–	–	83.2	> 50
CC1(C)[C@@H](O[C@H]2O[C@H](C(=O)O)[C@@H](O)[C@H](O)[C@H]2O[C@@H]2OC[C@H](O)[C@H](O)[C@H]2O)CC[C@]2(C)[C@H]3C(=O)C=C4[C@@H]5C[C@@](C)(C(=O)O)CC[C@]5(C)CC[C@@]4(C)[C@]3(C)CC[C@@H]12	–	–	–	85.1	> 50
CC(=O)O[C@@H]1C[C@](C)(C=O)C[C@H]2C3=CC(=O)[C@@H]4[C@@]5(C)CC[C@H](O)C(C)(C)[C@@H]5CC[C@@]4(C)[C@]3(C)CC[C@@]12C	–	–	–	69.2	> 50
CC1(C)[C@@H](O[C@@H]2O[C@H](CO)[C@@H](O)[C@H](O)[C@H]2O)CC[C@]2(C)[C@H]3C(=O)C=C4[C@@H]5C[C@@](C)(C(=O)O)CC[C@]5(C)CC[C@@]4(C)[C@]3(C)CC[C@@H]12	–	–	–	41.7	> 50
CC1(C)[C@@H](O)CC[C@]2(C)[C@H]3C(=O)C=C4[C@@H]5C[C@@](C)(C(=O)O)CC[C@]5(C)CC[C@@]4(C)[C@]3(C)CC[C@@H]12 [ENOXOLONE]	–	–	–	28.8	–
CCOC(=O)C1=C[C@@H](OC(CC)CC)[C@H](NC(C)=O)[C@@H](N)C1 [OSELTAMIVIR PHOSPHATE]	78	–	45.6	–	–
